Source: ChEMBL document CHEMBL4825703, “Investigation of 3-sulfamoyl coumarins against cancer-related IX and XII isoforms of human carbonic anhydrase as well as cancer cells leads to the discovery of 2-oxo-2H-benzo[h]chromene-3-sulfonamide - A new caspase-activating proapoptotic agent” (Eur J Med Chem, 2021)
Active and inactive are the calls of the source. No cut-off for these calls is given here.

Key:
U-87 MG [1] = experiment: Antiproliferative activity against human U-87 MG cells assessed as cell survival rate at 300 uM measured after 24 hrs under CoCl2-induced hypoxic condition by MTT assay relative to control; format: functional, U-87MG ATCC; conditions: read-out: Survival
Summary of the method: (§1)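 MTT end-point assay. MTT (5 mg/mL in PBS) added for 4 h, formazan dissolved in DMSO, absorbance read at 560 nm. Viability given as % of untreated control (100%); mean ± SEM of three experiments.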

A-431 [2] = experiment: Antiproliferative activity against human A-431 cells assessed as reduction in cell viability measured after 24 hrs by MTT assay; conditions: A-431, 24 h
A-431 [3] = experiment: Antiproliferative activity against human A-431 cells assessed as reduction in cell viability measured after 48 hrs by MTT assay; conditions: A-431, 48 h
[4] = Antiproliferative activity against human WI-26 AV4 cells assessed as reduction in cell viability measured after 72 hrs by MTT assay; conditions: WI26VA4, 72 h
Carbonic anhydrase 9 = Carbonic anhydrase 9 (Homo sapiens, UniProt Q16790); experiment: Inhibition of human carbonic anhydrase 9 assessed as inhibition constant incubated for 15 mins prior to testing by phenol red based stopped-flow CO2 hydration assay
U-87 MG [5] = experiment: Antiproliferative activity against human U-87 MG cells assessed as cell growth inhibition at 30 to 100 uM measured after 24 hrs under CoCl2-induced hypoxic condition by MTT assay; format: functional, cell-based; conditions: U-87MG ATCC, dose 30-100 µM
[6] = Antiproliferative activity against human WI-26 AV4 cells assessed as reduction in cell viability measured after 48 hrs by MTT assay; conditions: WI-26 AV4, 48 h
A-431 [7] = experiment: Antiproliferative activity against human A-431 cells assessed as cell survival rate at 300 uM measured after 24 hrs under CoCl2-induced hypoxic condition by MTT assay relative to control; format: functional; conditions: read-out: Survival; summary of the method: as §1
[8] = Antiproliferative activity against human WI-26 AV4 cells assessed as reduction in cell viability measured after 24 hrs by MTT assay; conditions: WI-26 AV4, 24 h
A-431 [9] = experiment: Antiproliferative activity against human A-431 cells assessed as cell survival rate at 100 uM measured after 24 hrs under CoCl2-induced hypoxic condition by MTT assay relative to control; format: functional; conditions: read-out: Survival; summary of the method: as §1
hTERT-BJ [10] = experiment: Cytotoxicity against human TERT-Bj-5ta cells assessed as reduction in cell viability at measured after 24 hrs under CoCl2- induced hypoxic condition by MTT assay; format: cell-based
RT-4 [11] = experiment: Antiproliferative activity against human RT-4 cells assessed as cell survival rate at 100 uM measured after 24 hrs under CoCl2-induced hypoxic condition by MTT assay relative to control; format: functional; conditions: read-out: Survival; summary of the method: as §1
RT-4 [12] = experiment: Antiproliferative activity against human RT-4 cells assessed as cell survival rate at 300 uM measured after 24 hrs under CoCl2-induced hypoxic condition by MTT assay relative to control; format: functional; conditions: read-out: Survival; summary of the method: as §1
A-431 [13] = experiment: Antiproliferative activity against human A-431 cells assessed as reduction in cell viability measured after 72 hrs by MTT assay; conditions: A-431, 72 h
hTERT-BJ [14] = experiment: Cytotoxicity against human TERT-Bj-5ta cells assessed as reduction in cell viability at 300 uM measured after 24 hrs under CoCl2- induced hypoxic condition by MTT assay relative to control; format: cell-based

## NS(=O)(=O)c1cc2cc(Cl)cc(Cl)c2oc1=O
U-87 MG [1]
  viability at 300 µM: 54.1%
A-431 [2]
  IC50: 26.9 µM
A-431 [3]
  IC50: 20.3 µM
[4]
  IC50: 14.3 µM
Carbonic anhydrase 9
  Ki: 0.518 µM
U-87 MG [5]
  growth inhibition (GI): inactive
[6]
  IC50: 9.54 µM
A-431 [7]
  viability at 300 µM: 2.84%
[8]
  IC50: 74 µM
A-431 [9]
  viability at 100 µM: 38.8%
hTERT-BJ [10]
  Activity: Non-Toxic
RT-4 [11]
  viability at 100 µM: 43.5%
RT-4 [12]
  viability at 300 µM: 15.1%
A-431 [13]
  IC50: 35.2 µM

## COc1ccc2oc(=O)c(S(N)(=O)=O)cc2c1
hTERT-BJ [14]
  Activity: 70.97%
Carbonic anhydrase 9
  Ki: 0.0581 µM
U-87 MG [5]
  growth inhibition (GI): inactive

## NS(=O)(=O)c1cc2cccc(O)c2oc1=O
U-87 MG [1]
  viability at 300 µM: 67.7%
hTERT-BJ [14]
  Activity: 54.76%
Carbonic anhydrase 9
  Ki: 0.0987 µM
U-87 MG [5]
  growth inhibition (GI): inactive
RT-4 [12]
  viability at 300 µM: 19.7%

## COc1cccc2cc(S(N)(=O)=O)c(=O)oc12
Carbonic anhydrase 9
  Ki: 0.0879 µM
U-87 MG [5]
  growth inhibition (GI): inactive

## NS(=O)(=O)c1cc2cc(Br)ccc2oc1=O
A-431 [2]
  IC50: 38.4 µM
A-431 [3]
  IC50: 24.7 µM
[4]
  IC50: 21.5 µM
Carbonic anhydrase 9
  Ki: 0.317 µM
U-87 MG [5]
  growth inhibition (GI): inactive
[6]
  IC50: 42.1 µM
A-431 [7]
  viability at 300 µM: 39.3%
[8]
  IC50: 76.6 µM
hTERT-BJ [10]
  Activity: Non-Toxic
RT-4 [12]
  viability at 300 µM: 19.7%
A-431 [13]
  IC50: 49.2 µM

## NS(=O)(=O)c1cc2cc([N+](=O)[O-])ccc2oc1=O
Carbonic anhydrase 9
  Ki: 0.148 µM
U-87 MG [5]
  growth inhibition (GI): inactive

## NS(=O)(=O)c1cc2ccccc2oc1=O
Carbonic anhydrase 9
  Ki: 0.0651 µM
U-87 MG [5]
  growth inhibition (GI): inactive

## Cc1ccc2oc(=O)c(S(N)(=O)=O)cc2c1
Carbonic anhydrase 9
  Ki: 0.0474 µM
U-87 MG [5]
  growth inhibition (GI): inactive
